Assay results: publication PMC6028938 (Neurobiology of disease, 2018)
pIC50: −log10 of the molar value.

Tests used:
PKA CαM120A [1] = biological target: T1, PKA CαM120A (Mus musculus, UniProt P05132, M121A); assay type: biochemical
PKA CαM120A [2] = biological target: T1, PKA CαM120A; experiment: Atxn1 2Q/2Q; assay type: cell-based
[3] = mice, delivered in drinking water or by IP injection; cited from earlier work
CαM120A = CαM120A (Mus musculus, UniProt P05132, M121A); experiment: 1-NM-PP1 delivered in vivo; conditions: cage drinking water or intra-cerebro-ventricular injections, data not shown
PKA = conditions: cited from earlier work
endogenous human ATXN1 = experiment: SCA1 patient iPSC-derived neuronal cells, western blot of ATXN1; assay type: cell-based; conditions: 10 μM, two-day treatment
Procedure, shortened: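 NPCs differentiated 7 days in DMEM/F12 with 100 ng/ml FGF8, 200 ng/mL SHH and 1:100 N2; β-III tubulin-stained. Treated 2 days with 10 μM test compound, lysed in Tris-Triton buffer. Western blot: MoAb-17 (1 ng/μl) for pS776, 11750 for total ATXN1, GAPDH-normalised.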

Atxn1[66Q] and Atxn1[2Q] = experiment: GSK690693 treatment in Atxn1 66Q/2Q cerebellar slice cultures; assay type: cell-based, mouse; conditions: 10 μM
mice = conditions: mouse
MSK = conditions: read-out: IC50 as MSK inhibitor; cited from earlier work
[4] = tested on: RFP-ATXN1[82Q] in DAOY cells; experiment: Live cell imaging of DAOY cells stably expressing RFP-ATXN1[82Q]; assay type: cell-based, human
Procedure, shortened: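 DAOY cells stably carrying RFP-ATXN1[82Q]-IRES-YFP, grown on 35 mm plates and moved to imaging chambers heated to 37 °C. At time zero, 10 nM test compound or DMSO vehicle was added. Brightfield and RFP images were taken every 2 minutes on an inverted fluorescence microscope.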

PKA pathway = conditions: postnatal day 7 ATXN1[82Q] mouse cerebellar slices; cited from earlier work
[5] = 20 μM 1-NM-PP1, three-day incubation, vs no treatment or DMSO
[6] = one day of exposure, P10 slices

Structure (SMILES): CC(C)(C)n1nc(Cc2cccc3ccccc23)c2c(N)ncnc21 [1-NM-PP1]
- inhibition of S776 phosphorylation (PKA CαM120A [1]; 10 μM 1-NM-PP1, the highest dose tested): Subtle inhibition
- level of Atxn1[2Q] protein (PKA CαM120A [2]; [5]): failed to affect
- phosphorylation of pan-PKA substrates (PKA CαM120A [2]; [5]): failed to affect
- blood brain barrier crossing [3]: cross the blood brain barrier
- inhibition of CαM120A in vivo (CαM120A): failed

Structure (SMILES): CCn1c(-c2nonc2N)nc2c(C#CC(C)(C)O)ncc(OC[C@H]3CCCNC3)c21 [GSK690693, 4-[2-(4-Amino-1,2,5-oxadiazol-3-yl)-1-ethyl-7-[(3S)-3-piperidinylmethoxy)-1H-imidazo[4,5-c]pyridin-4-yl]-2-methyl-3-butyn-2-ol]
- IC50s for AGC kinase family members including PKA (in words) (PKA): nanomolar
- concentration that blocks ATXN1[30Q]-S776 phosphorylation (PKA CαM120A [1]; Cα M120A cerebellar extracts as kinase source): ≤ 10 nM
- reduction of endogenous ATXN1 levels (endogenous human ATXN1): 44%
- amount of Atxn1[2Q] protein (PKA CαM120A [2]; 10 μM GSK690693, two days): significantly decreased
- pan-PKA substrate phosphorylation (PKA CαM120A [2]; 10 μM GSK690693, two days): dramatically decreased
- S776 phosphorylation status (MoAB-17 blot) (Atxn1[66Q] and Atxn1[2Q]; by 5 days of treatment): decrease in pS776
- phosphorylation of other cerebellar proteins with PKA consensus site RRX(S/T) (pan-PKA substrates antibody) (Atxn1[66Q] and Atxn1[2Q]; by one day of treatment): Inhibition
- reduction of Atxn1[2Q] level (Atxn1[66Q] and Atxn1[2Q]; five days): 68%
- reduction of Atxn1[66Q] level (Atxn1[66Q] and Atxn1[2Q]; five days): 70%
- reduction of Atxn1[2Q] level (Atxn1[66Q] and Atxn1[2Q]; [6]): 22%
- reduction of Atxn1[66Q] level (Atxn1[66Q] and Atxn1[2Q]; [6]): 29%
- reduction of Atxn1[2Q] level (Atxn1[66Q] and Atxn1[2Q]; three days): 54%
- reduction of Atxn1[66Q] level (Atxn1[66Q] and Atxn1[2Q]; three days): 56%
- toxicity in vivo (mice): very toxic with treated mice having seizures

Structure (SMILES): CCn1c(-c2nonc2N)nc2cncc(CNC3CCNCC3)c21 [SB-747651A]
- inhibitory activity towards PKA relative to MSK (less) (PKA): approximately 10 fold
- pIC50 (MSK): 7.96

Structure (SMILES): CN[C@@H]1C[C@H]2O[C@@](C)([C@@H]1OC)n1c3ccccc3c3c4c(c5c6ccccc6n2c5c31)C(=O)NC4 [Staurosporine]
- RFP-ATXN1[82Q] signal ([4]; 10 nM staurosporine, as early as two minutes post-treatment, continued to decrease out to six minutes, 37 °C): substantially diminished
- fluorescently tagged ATXN1[82Q] detectability ([4]; after four minutes of exposure to staurosporine): no longer detectable

Structure (SMILES): C=C[C@@]1(C)CC(=O)[C@]2(O)[C@@]3(C)[C@@H](O)CCC(C)(C)[C@@H]3[C@H](O)[C@H](OC(C)=O)[C@@]2(C)O1 [forskolin]
- dendritic morphology of cerebellar slices (PKA pathway): enhanced dendritic morphological abnormalities
